# Laboratory results from ChEMBL document CHEMBL1137658, “Effect of caspofungin on metabolite profiles of Aspergillus species determined by nuclear magnetic resonance spectroscopy” (2007).
# Active and inactive are the calls of the source. The rule behind the calls is not given here.
# Assays:
# Aspergillus fumigatus [1] = assay: Antifungal activity against Aspergillus fumigatus isolate 06-067-1639 assessed as lowest drug concentration resulting in aberrant hyphal growth after 48 hrs by broth microdilution method; type: functional
# Method in brief: (§1)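 Caspofungin tested by modified CLSI M38-A microdilution in RPMI 1640 plus 2% glucose, l-glutamine, MOPS pH 7. Serial dilutions 0.03125 to 16 μg/ml; duplicate plates. MEC = lowest concentration giving aberrant hyphal growth on inverted-microscope examination, read at 48 h.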
# Aspergillus fumigatus [2] = assay: Antifungal activity against Aspergillus fumigatus ATCC 204305 assessed as lowest drug concentration resulting in aberrant hyphal growth after 48 hrs by broth microdilution method; type: functional; method in brief: as §1
# Aspergillus fumigatus [3] = assay: Antifungal activity against Aspergillus fumigatus ATCC 204305 assessed as lowest drug concentration resulting in aberrant hyphal growth after 72 hrs by broth microdilution method; type: functional
# Aspergillus terreus [4] = assay: Antifungal activity against Aspergillus terreus isolate 06-059-2428 assessed as lowest drug concentration resulting in aberrant hyphal growth after 48 hrs by broth microdilution method; type: functional; method in brief: as §1
# Aspergillus terreus [5] = assay: Antifungal activity against Aspergillus terreus isolate 04-188-2548 assessed as lowest drug concentration resulting in aberrant hyphal growth after 48 hrs by broth microdilution method; type: functional; method in brief: as §1
# Aspergillus niger [6] = assay: Antifungal activity against Aspergillus niger isolate 05-290-2479 assessed as lowest drug concentration resulting in aberrant hyphal growth after 48 hrs by broth microdilution method; type: functional; method in brief: as §1
# Aspergillus niger [7] = assay: Antifungal activity against Aspergillus niger isolate 05-112-3701 assessed as lowest drug concentration resulting in aberrant hyphal growth after 48 hrs by broth microdilution method; type: functional; method in brief: as §1
# Aspergillus nidulans [8] = assay: Antifungal activity against Aspergillus nidulans isolate 05-326-1785 assessed as lowest drug concentration resulting in aberrant hyphal growth after 72 hrs by broth microdilution method; type: functional
# Aspergillus nidulans [9] = assay: Antifungal activity against Aspergillus nidulans isolate 00-202661 assessed as lowest drug concentration resulting in aberrant hyphal growth after 72 hrs by broth microdilution method; type: functional
# Aspergillus flavus [10] = assay: Antifungal activity against Aspergillus flavus ATCC 204304 assessed as lowest drug concentration resulting in aberrant hyphal growth after 48 hrs by broth microdilution method; type: functional; method in brief: as §1
# Aspergillus flavus [11] = assay: Antifungal activity against Aspergillus flavus isolate 05-314-1100 assessed as lowest drug concentration resulting in aberrant hyphal growth after 48 hrs by broth microdilution method; type: functional; method in brief: as §1
# Aspergillus fumigatus [12] = assay: Inhibition of metabolite production in Aspergillus fumigatus isolate 06-067-1639 assessed as inhibition of glycine betaine production at => 1 ug/ml; type: functional, organism-based
# Aspergillus fumigatus [13] = assay: Inhibition of metabolite production in Aspergillus fumigatus isolate 06-067-1639 assessed as inhibition of malate and fumarate production at 2 to 4 ug/ml; type: functional
# Aspergillus fumigatus [14] = assay: Inhibition of metabolite production in Aspergillus fumigatus ATCC 204305 assessed as lowest drug concentration required to inhibit 50% malate production after 48 hrs in presence of 0.2 % glucose by NMR spectroscopy; type: functional
# Method in brief: (§2)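 A. fumigatus ATCC 204305 incubated 48 h and 72 h with caspofungin in RPMI 1640 containing 0.2% glucose instead of 2%. ¹H NMR of medium. MEP from malate peak area, taken at ≥50% reduction.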
# Aspergillus fumigatus [15] = assay: Inhibition of metabolite production in Aspergillus fumigatus ATCC 204305 assessed as lowest drug concentration required to inhibit 50% malate production after 72 hrs in presence of 0.2 % glucose by NMR spectroscopy; type: functional; method in brief: as §2
# Aspergillus fumigatus [16] = assay: Increase in metabolite production in Aspergillus fumigatus isolate 06-067-1639 assessed as paradoxical increase in glycine betain, fumarate, succinate level at 1 ug/ml after 48 hrs; type: functional, organism-based
# Aspergillus terreus [17] = assay: Inhibition of metabolite production in Aspergillus terreus isolate 06-059-2428 assessed as lowest drug concentration required to inhibit 50% ethanol production after 48 hrs in presence of 2 % glucose by NMR spectroscopy; type: functional
# Method in brief: (§3)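 Cultures grown in RPMI 1640-2% glucose-MOPS with drug series, 48 h. Culture media analysed by 600-MHz ¹H NMR. MEP taken from stack plots and peak integrals of resolved resonances, as lowest drug concentration suppressing nutrient use or metabolite production by ≥50%. Alternative MEP: lowest concentration raising fumarate >50%.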
# Aspergillus niger [18] = assay: Inhibition of metabolite production in Aspergillus niger isolate 05-112-3701 assessed as lowest drug concentration required to inhibit 50% citrate production after 48 hrs in presence of 2 % glucose by NMR spectroscopy; type: functional; method in brief: as §3
# Aspergillus nidulans [19] = assay: Inhibition of metabolite production in Aspergillus nidulans isolate 05-326-1785 assessed as lowest drug concentration required to inhibit 50% fumarate production after 72 hrs in presence of 2 % glucose by NMR spectroscopy; type: functional
# Method in brief: (§4)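 A. nidulans grows slowly, so spectra were recorded after 72 h incubation in RPMI 1640-2% glucose-MOPS with drug dilutions. 600-MHz ¹H NMR of culture medium. Fumarate peak integrals plotted against drug concentration. MEP = lowest concentration with ≥50% fall in fumarate.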
# Aspergillus nidulans [20] = assay: Inhibition of metabolite production in Aspergillus nidulans isolate 00-202661 assessed as lowest drug concentration required to inhibit 50% fumarate production after 72 hrs in presence of 2 % glucose by NMR spectroscopy; type: functional; method in brief: as §4
# Aspergillus fumigatus [21] = assay: Increase in metabolite production in Aspergillus fumigatus isolate 06-067-1639 assessed as lowest drug concentration required to increase >50% glycine betaine production after 48 hrs in presence of 2 % glucose by NMR spectroscopy; type: functional
# Aspergillus flavus [22] = assay: Increase in metabolite production in Aspergillus flavus isolate 05-314-1100 assessed as lowest drug concentration required to increase >50% fumarate production after 48 hrs in presence of 2 % glucose by NMR spectroscopy; type: functional; method in brief: as §3
# Aspergillus fumigatus [23] = assay: Inhibition of metabolite production in Aspergillus fumigatus ATCC 204305 assessed as lowest drug concentration required to inhibit 50% malate production after 72 hrs in presence of 2 % glucose by NMR spectroscopy; type: functional
# Method in brief: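 Caspofungin dilutions with A. fumigatus ATCC 204305 in RPMI 1640-2% glucose-MOPS, incubated 72 h. ¹H NMR of medium. MEP = lowest concentration giving ≥50% fall in malate, glycine betaine or fumarate peak areas.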
# Aspergillus fumigatus [24] = assay: Inhibition of metabolite production in Aspergillus fumigatus ATCC 204305 assessed as lowest drug concentration required to inhibit 50% malate production after 48 hrs in presence of 2 % glucose by NMR spectroscopy; type: functional; method in brief: as §3
# Aspergillus terreus [25] = assay: Inhibition of metabolite production in Aspergillus terreus isolate 04-188-2548 assessed as lowest drug concentration required to inhibit 50% ethanol, malate production after 48 hrs in presence of 2 % glucose by NMR spectroscopy; type: functional; method in brief: as §3
# Aspergillus niger [26] = assay: Inhibition of metabolite production in Aspergillus niger isolate 05-290-2479 assessed as lowest drug concentration required to inhibit 50% citrate production after 48 hrs in presence of 2 % glucose by NMR spectroscopy; type: functional; method in brief: as §3
# Aspergillus fumigatus [27] = assay: Inhibition of metabolite production in Aspergillus fumigatus ATCC 204305 assessed as lowest drug concentration required to inhibit 50% glycine betain, fumarate, malate production after 48 hrs in presence of 2 % glucose by NMR spectroscopy; type: functional; method in brief: as §3
# Aspergillus flavus [28] = assay: Increase in metabolite production in Aspergillus flavus ATCC 204304 assessed as lowest drug concentration required to increase >50% fumarate production after 48 hrs in presence of 2 % glucose by NMR spectroscopy; type: functional; method in brief: as §3
# Aspergillus fumigatus [29] = assay: Increase in metabolite production in Aspergillus fumigatus ATCC 204305 assessed as paradoxical increase in glycine betaine, fumarate and succinate level at >= 0.5 ug/ml after 48 hrs
smiles,measurement,setting,value
CC[C@H](C)C[C@H](C)CCCCCCCCC(=O)N[C@H]1C[C@@H](O)[C@@H](NCCN)NC(=O)[C@@H]2[C@@H](O)CCN2C(=O)[C@H]([C@H](O)CCN)NC(=O)[C@H]([C@H](O)[C@@H](O)c2ccc(O)cc2)NC(=O)[C@@H]2C[C@@H](O)CN2C(=O)[C@H]([C@@H](C)O)NC1=O [CASPOFUNGIN],Activity,Aspergillus fumigatus [1],0.03 µg/mL
same,Activity,Aspergillus fumigatus [2],0.03 µg/mL
same,Activity,Aspergillus fumigatus [3],0.03 µg/mL
same,Activity,Aspergillus terreus [4],0.03 µg/mL
same,Activity,Aspergillus terreus [5],0.03 µg/mL
same,Activity,Aspergillus niger [6],0.5 µg/mL
same,Activity,Aspergillus niger [7],0.5 µg/mL
same,Activity,Aspergillus nidulans [8],4 µg/mL
same,Activity,Aspergillus nidulans [9],2 µg/mL
same,Activity,Aspergillus flavus [10],0.03 µg/mL
same,Activity,Aspergillus flavus [11],0.03 µg/mL
same,Activity,Aspergillus fumigatus [12],inactive
same,inhibition (INH),Aspergillus fumigatus [13],20%
same,Activity,Aspergillus fumigatus [14],0.06 µg/mL
same,Activity,Aspergillus fumigatus [15],0.03 µg/mL
same,Activity,Aspergillus fumigatus [16],Active
same,Activity,Aspergillus terreus [17],0.06 µg/mL
same,Activity,Aspergillus niger [18],0.5 µg/mL
same,Activity,Aspergillus nidulans [19],4 µg/mL
same,Activity,Aspergillus nidulans [20],2 µg/mL
same,Activity,Aspergillus fumigatus [21],1 µg/mL
same,Activity,Aspergillus flavus [22],0.03 µg/mL
same,Activity,Aspergillus fumigatus [23],0.03 µg/mL
same,Activity,Aspergillus fumigatus [24],0.5 µg/mL
same,Activity,Aspergillus terreus [25],0.5 µg/mL
same,Activity,Aspergillus niger [26],0.25 µg/mL
same,Activity,Aspergillus fumigatus [27],0.5 µg/mL
same,Activity,Aspergillus flavus [28],0.03 µg/mL
same,Activity,Aspergillus fumigatus [29],Active
